Data reported in ChEMBL document CHEMBL1275244, “Antimicrobial resistance among respiratory pathogens in Spain: latest data and changes over 11 years (1996-1997 to 2006-2007)” (2010).
Values after ≈ are worked out from the molar mass of the structure shown.

Key:
Format in all cases: functional
Streptococcus pneumoniae [1] = experiment: Antimicrobial activity against Streptococcus pneumoniae clinical isolates by broth dilution method
Streptococcus pyogenes [2] = experiment: Antimicrobial activity against Streptococcus pyogenes clinical isolates by broth dilution method
Streptococcus pneumoniae [3] = experiment: Antimicrobial activity against Streptococcus pneumoniae clinical isolates assessed as susceptible isolates by broth dilution method
Method in brief: (§1)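 Isolates kept frozen at −70°C in duplicate and revived by hot-loop touching. MICs by the CLSI broth microdilution method active in the year of study, with S. pneumoniae ATCC 49619 as control. Categories assigned with CLSI M100-S19 breakpoints.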

Haemophilus influenzae [4] = experiment: Antimicrobial activity against Haemophilus influenzae clinical isolates assessed as susceptible isolates by broth dilution method
Streptococcus pyogenes [5] = experiment: Antimicrobial activity against Streptococcus pyogenes clinical isolates assessed as resistant isolates by broth dilution method
Method in brief: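 S. pyogenes clinical isolates were held at −70°C in duplicate and revived by the hot-loop touching method. MICs were obtained by the CLSI broth microdilution procedure active in the year of study. Resistance was interpreted according to CLSI M100-S19.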

Haemophilus influenzae [6] = experiment: Antimicrobial activity against Haemophilus influenzae clinical isolates assessed as resistant isolates by broth dilution method
Streptococcus pneumoniae [7] = experiment: Antimicrobial activity against Streptococcus pneumoniae clinical isolates assessed as susceptible isolates by PK/PD technique
Streptococcus pneumoniae [8] = experiment: Antimicrobial activity against Streptococcus pneumoniae clinical isolates assessed as resistant isolates by broth dilution method
Streptococcus pyogenes [9] = experiment: Antimicrobial activity against Streptococcus pyogenes clinical isolates assessed as susceptible isolates by broth dilution method
Method in brief: (§2)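 S. pyogenes clinical isolates held at −70°C in duplicate and recovered by hot-loop touching. MICs by the CLSI broth microdilution method in force in the study year, interpreted per CLSI M100-S19.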

Haemophilus influenzae [10] = experiment: Antimicrobial activity against Haemophilus influenzae clinical isolates by broth dilution method
Haemophilus influenzae [11] = experiment: Antimicrobial activity against Haemophilus influenzae clinical isolates assessed as susceptible isolates by PK/PD technique
Haemophilus influenzae [12] = experiment: Antimicrobial activity against Haemophilus influenzae clinical isolates by broth dilution method in presence of beta-lactamase inhibitor clavulanic acid
Method in brief: (§3)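 Clinical isolates stored in duplicate at −70°C and recovered by the hot-loop touching method. MICs by the CLSI broth microdilution method current in the study year, in Haemophilus test medium (HTM). Growth support of HTM checked with H. influenzae ATCC 10211. Controls were H. influenzae ATCC 49247 and ATCC 49766 and E. coli ATCC 35218. Susceptibility interpreted per CLSI M100-S19.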

Streptococcus pneumoniae [13] = experiment: Antimicrobial activity against Streptococcus pneumoniae clinical isolates by broth dilution method in presence of beta-lactamase inhibitor clavulanic acid; method in brief: as §1
Streptococcus pyogenes [14] = experiment: Antimicrobial activity against Streptococcus pyogenes clinical isolates by broth dilution method in presence of beta-lactamase inhibitor clavulanic acid; method in brief: as §2
Haemophilus influenzae [15] = experiment: Antimicrobial activity against Haemophilus influenzae clinical isolates assessed as susceptible isolates by PK/PD technique in presence […] of beta-lactamase inhibitor clavulanic acid; set-up: scale not given: the % may be the effect or the level left
Haemophilus influenzae [16] = experiment: Antimicrobial activity against Haemophilus influenzae clinical isolates assessed as susceptible isolates by broth dilution method in presence of beta-lactamase inhibitor clavulanic acid; method in brief: as §3
Streptococcus pneumoniae [17] = experiment: Antimicrobial activity against Streptococcus pneumoniae clinical isolates assessed as susceptible isolates by broth dilution method in presence of beta-lactamase inhibitor clavulanic acid; method in brief: as §1
Haemophilus influenzae [18] = experiment: Antimicrobial activity against Haemophilus influenzae clinical isolates assessed as resistant isolates by broth dilution method in presence of beta-lactamase inhibitor clavulanic acid
Method in brief: (§4)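 H. influenzae clinical isolates were stored at −70°C in duplicate and recovered by the hot-loop touching method without repeated thawing. MICs were determined by CLSI broth microdilution in Haemophilus test medium, following the method current in the study year. Each medium batch was checked for growth support with H. influenzae ATCC 10211. Controls were H. influenzae ATCC 49247 and ATCC 49766 and E. coli ATCC 35218. Categories were assigned per CLSI M100-S19.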

Streptococcus pneumoniae [19] = experiment: Antimicrobial activity against Streptococcus pneumoniae clinical isolates assessed as susceptible isolates by PK/PD technique in presence of beta-lactamase inhibitor clavulanic acid
Haemophilus influenzae [20] = experiment: Antimicrobial activity against Haemophilus influenzae clinical isolates assessed as susceptible isolates by PK/PD technique in presence of beta-lactamase inhibitor clavulanic acid
Streptococcus pneumoniae [21] = experiment: Antimicrobial activity against Streptococcus pneumoniae clinical isolates assessed as susceptible isolates by PK/PD technique in presence of […] beta-lactamase inhibitor clavulanic acid
Streptococcus pneumoniae [22] = experiment: Antimicrobial activity against Streptococcus pneumoniae clinical isolates assessed as resistant isolates by broth dilution method in presence of beta-lactamase inhibitor clavulanic acid
Method in brief: (§5)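 S. pneumoniae clinical isolates were kept frozen at −70°C in duplicate and recovered by hot-loop touching to avoid repeated freeze-thaw. MICs were measured by CLSI broth microdilution as in force in the study year, with S. pneumoniae ATCC 49619 as control strain. Susceptibility categories were interpreted using CLSI M100-S19 breakpoints.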

Streptococcus pneumoniae [23] = experiment: Antimicrobial activity against Streptococcus pneumoniae clinical isolates assessed as resistant isolates by based on parenterally dosed broth dilution method in presence of beta-lactamase inhibitor clavulanic acid; method in brief: as §5
Streptococcus pneumoniae [24] = experiment: Antimicrobial activity against Streptococcus pneumoniae clinical isolates assessed as susceptible isolates by based on po dosed broth dilution method; method in brief: as §1
Streptococcus pneumoniae [25] = experiment: Antimicrobial activity against Streptococcus pneumoniae clinical isolates by based on po dosed broth dilution method; method in brief: as §1
Streptococcus pneumoniae [26] = experiment: Antimicrobial activity against Streptococcus pneumoniae clinical isolates assessed as resistant isolates by based on po dosed broth dilution method; method in brief: as §5
Streptococcus pneumoniae [27] = experiment: Antimicrobial activity against Streptococcus pneumoniae clinical isolates assessed as susceptible isolates by based on parenterally dosed broth dilution method; method in brief: as §1
Streptococcus pneumoniae [28] = experiment: Antimicrobial activity against Streptococcus pneumoniae clinical isolates by based on parenterally dosed broth dilution method; method in brief: as §1
Haemophilus influenzae [29] = experiment: Antimicrobial activity against Haemophilus influenzae clinical isolates by based on po dosed PK/PD technique
Haemophilus influenzae [30] = experiment: Antimicrobial activity against Haemophilus influenzae clinical isolates by based on po dosed broth dilution method; method in brief: as §4
Haemophilus influenzae [31] = experiment: Antimicrobial activity against Haemophilus influenzae clinical isolates assessed as resistant isolates by based on po dosed broth dilution method; method in brief: as §4
Streptococcus pneumoniae [32] = experiment: Antimicrobial activity against Streptococcus pneumoniae clinical isolates assessed as susceptible isolates by based on parenterally dosed PK/PD technique
Haemophilus influenzae [33] = experiment: Antimicrobial activity against Haemophilus influenzae clinical isolates assessed as susceptible isolates by based on po dosed broth dilution method; method in brief: as §3
Streptococcus pneumoniae [34] = experiment: Antimicrobial activity against Streptococcus pneumoniae clinical isolates assessed as susceptible isolates by po dosed PK/PD technique

Structure (SMILES)	MIC50 (Streptococcus pneumoniae [1])	MIC90 (Streptococcus pneumoniae [1])	MIC50 (Streptococcus pyogenes [2])	MIC90 (Streptococcus pyogenes [2])	Activity (Streptococcus pneumoniae [3])	Activity (Haemophilus influenzae [4])	Activity (Streptococcus pyogenes [5])	Activity (Haemophilus influenzae [6])	Activity (Streptococcus pneumoniae [7])	Activity (Streptococcus pneumoniae [8])	Activity (Streptococcus pyogenes [9])	MIC50 (Haemophilus influenzae [10])	MIC90 (Haemophilus influenzae [10])	Activity (Haemophilus influenzae [11])	also measured
CC[C@H]1OC(=O)[C@H](C)[C@@H](O[C@H]2C[C@@](C)(OC)[C@@H](O)[C@H](C)O2)[C@H](C)[C@@H](O[C@@H]2O[C@H](C)C[C@H](N(C)C)[C@H]2O)[C@](C)(O)C[C@@H](C)CN(C)[C@H](C)[C@@H](O)[C@]1(C)O [AZITHROMYCIN]	≤ 0.015 µg/mL	≥ 128 µg/mL	≤ 0.015 µg/mL	2 µg/mL (≈ 2.67 µM)	77.6%	100%	11.6%	0%	74.3%	20.8%	81.1%	0.25 µg/mL (≈ 0.334 µM)	1 µg/mL (≈ 1.34 µM)	23.8%	–
CC1(C)S[C@@H]2[C@H](NC(=O)[C@H](N)c3ccc(O)cc3)C(=O)N2[C@H]1C(=O)O [AMOXICILLIN]	–	–	–	–	–	–	–	–	–	–	–	–	–	–	MIC90 (Haemophilus influenzae [12]): 1 µg/mL; MIC50 (Haemophilus influenzae [12]; Haemophilus influenzae): 0.25 µg/mL; MIC50 (Streptococcus pneumoniae [13]): ≤ 0.015 µg/mL; MIC90 (Streptococcus pneumoniae [13]): 1 µg/mL; MIC50 (Streptococcus pyogenes [14]): ≤ 0.015 µg/mL; MIC90 (Streptococcus pyogenes [14]): ≤ 0.015 µg/mL; Activity (Haemophilus influenzae [15]): 99.7%; Activity (Haemophilus influenzae [16]): 99.7%; Activity (Streptococcus pneumoniae [17]): 94.8%; Activity (Haemophilus influenzae [18]): 0.3%; Activity (Streptococcus pneumoniae [19]): 94.8%; Activity (Haemophilus influenzae [20]): 97.5%; Activity (Streptococcus pneumoniae [21]): 98.8%; Activity (Streptococcus pneumoniae [22]): 1.2%
CO/N=C(\C(=O)N[C@@H]1C(=O)N2C(C(=O)O)=C(COC(C)=O)CS[C@H]12)c1csc(N)n1 [CEFOTAXIME]	≤ 0.015 µg/mL	0.25 µg/mL (≈ 0.549 µM)	≤ 0.015 µg/mL	≤ 0.015 µg/mL	99.6%	99.9%	0%	0.1%	99.6%	0.2%	100%	≤ 0.015 µg/mL	≤ 0.015 µg/mL	99.9%	–
N[C@@H](C(=O)N[C@@H]1C(=O)N2C(C(=O)O)=C(Cl)CS[C@H]12)c1ccccc1 [CEFACLOR ANHYDROUS]	0.125 µg/mL (≈ 0.34 µM)	16 µg/mL (≈ 43.5 µM)	0.03 µg/mL (≈ 0.0816 µM)	< 0.06 µg/mL	79.1%	97.8%	–	0%	75.9%	19%	–	1 µg/mL (≈ 2.72 µM)	4 µg/mL (≈ 10.9 µM)	25.8%	–
CC[C@H]1OC(=O)[C@H](C)[C@@H](O[C@H]2C[C@@](C)(OC)[C@@H](O)[C@H](C)O2)[C@H](C)[C@@H](O[C@@H]2O[C@H](C)C[C@H](N(C)C)[C@H]2O)[C@](C)(O)C[C@@H](C)C(=O)[C@H](C)[C@@H](O)[C@]1(C)O [ERYTHROMYCIN]	≤ 0.015 µg/mL	≥ 128 µg/mL	≤ 0.015 µg/mL	2 µg/mL (≈ 2.73 µM)	78.9%	–	19%	–	78.9%	21.1%	80.6%	1 µg/mL (≈ 1.36 µM)	4 µg/mL (≈ 5.45 µM)	32.5%	–
CC1(C)S[C@@H]2[C@H](NC(=O)[C@H](N)c3ccccc3)C(=O)N2[C@H]1C(=O)O [AMPICILLIN]	≤ 0.015 µg/mL	2 µg/mL (≈ 5.72 µM)	≤ 0.015 µg/mL	≤ 0.015 µg/mL	–	83.9%	0%	13.3%	93.4%	–	100%	0.12 µg/mL (≈ 0.343 µM)	4 µg/mL (≈ 11.4 µM)	86.7%	–
C[C@H]1COc2c(N3CCN(C)CC3)c(F)cc3c(=O)c(C(=O)O)cn1c23.C[C@H]1COc2c(N3CCN(C)CC3)c(F)cc3c(=O)c(C(=O)O)cn1c23.O [LEVOFLOXACIN]	0.125 µg/mL	0.25 µg/mL	0.125 µg/mL	0.25 µg/mL	97.6%	99.9%	0%	0.1%	97.7%	0.5%	100%	≤ 0.015 µg/mL	≤ 0.015 µg/mL	99.9%	–
CC1(C)S[C@@H]2[C@H](NC(=O)Cc3ccccc3)C(=O)N2[C@H]1C(=O)O [PENICILLIN G]	–	–	≤ 0.015 µg/mL	≤ 0.015 µg/mL	–	–	0%	–	–	–	100%	–	–	–	Activity (Streptococcus pneumoniae [23]): 0%; Activity (Streptococcus pneumoniae [24]): 77.1%; MIC50 (Streptococcus pneumoniae [25]): ≤ 0.015 µg/mL; MIC90 (Streptococcus pneumoniae [25]): 0.5 µg/mL (≈ 1.5 µM); Activity (Streptococcus pneumoniae [26]): 0.9%; Activity (Streptococcus pneumoniae [27]): 99.8%; MIC50 (Streptococcus pneumoniae [28]): ≤ 0.015 µg/mL; MIC90 (Streptococcus pneumoniae [28]): 0.5 µg/mL (≈ 1.5 µM)
CO/N=C(\C(=O)N[C@@H]1C(=O)N2C(C(=O)O)=C(COC(N)=O)CS[C@H]12)c1ccco1 [CEFUROXIME]	–	–	≤ 0.015 µg/mL	≤ 0.015 µg/mL	–	–	–	–	–	–	–	–	–	–	Activity (Haemophilus influenzae [29]): 91.4%; Activity (Streptococcus pneumoniae [23]): 5.5%; Activity (Streptococcus pneumoniae [24]): 94.5%; MIC50 (Streptococcus pneumoniae [25]): ≤ 0.015 µg/mL; MIC90 (Streptococcus pneumoniae [25]): 1 µg/mL (≈ 2.36 µM); MIC50 (Haemophilus influenzae [30]): 0.5 µg/mL (≈ 1.18 µM); MIC90 (Haemophilus influenzae [30]): 1 µg/mL (≈ 2.36 µM); Activity (Streptococcus pneumoniae [26]): 1.3%; Activity (Streptococcus pneumoniae [27]): 83.8%; Activity (Haemophilus influenzae [31]): 0.1%; Activity (Streptococcus pneumoniae [32]): 99.3%; Activity (Haemophilus influenzae [33]): 99.3%; MIC50 (Streptococcus pneumoniae [28]): ≤ 0.015 µg/mL; MIC90 (Streptococcus pneumoniae [28]): 1 µg/mL (≈ 2.36 µM); Activity (Streptococcus pneumoniae [34]): 94.5%
CC[C@H]1OC(=O)[C@H](C)[C@@H](O[C@H]2C[C@@](C)(OC)[C@@H](O)[C@H](C)O2)[C@H](C)[C@@H](O[C@@H]2O[C@H](C)C[C@H](N(C)C)[C@H]2O)[C@](C)(OC)C[C@@H](C)C(=O)[C@H](C)[C@@H](O)[C@]1(C)O [CLARITHROMYCIN]	≤ 0.015 µg/mL	≥ 128 µg/mL	≤ 0.015 µg/mL	2 µg/mL (≈ 2.67 µM)	78.2%	99.3%	16.5%	0%	78.2%	20.9%	80.9%	2 µg/mL (≈ 2.67 µM)	4 µg/mL (≈ 5.35 µM)	5.1%	–
